pIC50: −log10 of the molar value.

Assay [1] is filed under the species Rattus norvegicus. The assay is described as follows: The compound was tested for enhancement of electrically induced release of [3H]GABA from rat cortical slices. The format is functional. In outline:
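Rat cerebral cortex slices were electrically stimulated at 2 Hz, and the increase in GABA release was measured in quadruplicate. EC150, the concentration giving a 50% increase in GABA release, came from computer-aided curve fitting. Where no EC150 was given, the value is the percent increase at 10^-4 M or 10^-5 M.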

The target in assay [2] is Gamma-aminobutyric acid type B receptor subunit 1 (Rattus norvegicus, UniProt Q9Z0U4). The assay is described as follows: Inhibition of binding of [3H]CGP-27492 to gamma-aminobutyric acid type B receptor of rat cortex.
The species entered for assay [3] is Rattus norvegicus. The experiment in a line: Enhanced electrically induced release of [3H]GABA from rat cortical slices; agonist. It is filed as functional. The conditions noted are these: filed as agonist. In outline: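 Electrically stimulated rat cerebral cortex slices at 2 Hz; [3H]GABA release measured. EC150 is the concentration giving a 50% increase in GABA release, obtained by computer-aided curve fitting. Run in quadruplicate; no standard deviations computed because curve slopes varied. Some entries are instead percent increase at a single concentration of 10^-4 or 10^-5 M.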

The nature of assay [4]: Inhibition of [3H]5-HT binding to 5-hydroxytryptamine 1 receptor of central nervous system. The settings on record: concentration not given here.
Assay [5] concerns the target Histamine H2 receptor (Homo sapiens) (UniProt P25021). The assay is described as follows: Inhibition of [3H]tiotidine binding to histamine 2 receptor of central nervous system. The conditions noted are these: concentration not given here.
Assay [6] deals with Glutamate receptor ionotropic kainate (Homo sapiens) (UniProt P39086+Q16478+Q16099+Q13002+Q13003). The experiment in a line: Inhibition of [3H]kainate binding to Ionotropic glutamate receptor kainate of central nervous system. It is filed as protein-complex assay. The settings on record: concentration not given here.
Assay [7] concerns the target Histamine H1 receptor (Homo sapiens) (UniProt P35367). The assay is described as follows: Inhibition of [3H]doxepine binding to histamine-1 receptor of central nervous system. The settings on record: concentration not given here.
The nature of assay [8]: Inhibition of [3H]DCKA binding to N-methyl-D-aspartate glutamate receptor 1 of central nervous system. The settings on record: concentration not given here.
Assay [9] addresses Glutamate receptor ionotropic AMPA (Homo sapiens) (UniProt P48058+P42263+P42262+P42261). The assay is described as follows: Inhibition of [3H]-AMPA binding to Quisqualate receptor of central nervous system. It is filed as protein-complex assay. The settings on record: concentration not given here.

Sequence of Gamma-aminobutyric acid type B receptor subunit 1 (Q9Z0U4 whole entry): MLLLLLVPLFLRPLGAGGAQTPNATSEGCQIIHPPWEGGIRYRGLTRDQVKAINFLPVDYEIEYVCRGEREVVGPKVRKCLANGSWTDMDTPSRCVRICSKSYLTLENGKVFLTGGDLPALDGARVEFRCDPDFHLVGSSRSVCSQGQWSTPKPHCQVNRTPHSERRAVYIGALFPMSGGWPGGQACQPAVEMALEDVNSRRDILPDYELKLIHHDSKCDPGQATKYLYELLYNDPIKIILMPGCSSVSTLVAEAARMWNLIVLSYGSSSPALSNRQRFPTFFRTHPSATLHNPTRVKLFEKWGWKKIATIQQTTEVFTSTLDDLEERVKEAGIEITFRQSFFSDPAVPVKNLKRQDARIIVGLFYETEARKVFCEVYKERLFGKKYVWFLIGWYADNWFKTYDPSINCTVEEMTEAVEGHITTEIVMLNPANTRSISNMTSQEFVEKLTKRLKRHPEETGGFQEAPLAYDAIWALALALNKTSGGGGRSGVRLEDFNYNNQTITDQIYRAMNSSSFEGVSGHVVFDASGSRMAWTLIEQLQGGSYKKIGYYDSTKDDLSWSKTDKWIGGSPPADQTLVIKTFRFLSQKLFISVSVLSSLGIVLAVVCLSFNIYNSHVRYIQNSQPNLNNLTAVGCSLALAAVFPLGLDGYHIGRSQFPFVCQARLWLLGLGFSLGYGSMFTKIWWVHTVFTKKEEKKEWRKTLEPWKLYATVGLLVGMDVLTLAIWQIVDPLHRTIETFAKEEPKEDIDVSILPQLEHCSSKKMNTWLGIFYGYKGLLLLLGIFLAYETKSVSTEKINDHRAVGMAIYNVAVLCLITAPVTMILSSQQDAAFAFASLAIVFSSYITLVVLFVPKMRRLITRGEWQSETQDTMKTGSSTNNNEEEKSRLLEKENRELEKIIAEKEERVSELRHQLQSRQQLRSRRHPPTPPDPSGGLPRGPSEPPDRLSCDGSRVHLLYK
Sequence of Histamine H1 receptor (Homo sapiens) (P35367 whole entry): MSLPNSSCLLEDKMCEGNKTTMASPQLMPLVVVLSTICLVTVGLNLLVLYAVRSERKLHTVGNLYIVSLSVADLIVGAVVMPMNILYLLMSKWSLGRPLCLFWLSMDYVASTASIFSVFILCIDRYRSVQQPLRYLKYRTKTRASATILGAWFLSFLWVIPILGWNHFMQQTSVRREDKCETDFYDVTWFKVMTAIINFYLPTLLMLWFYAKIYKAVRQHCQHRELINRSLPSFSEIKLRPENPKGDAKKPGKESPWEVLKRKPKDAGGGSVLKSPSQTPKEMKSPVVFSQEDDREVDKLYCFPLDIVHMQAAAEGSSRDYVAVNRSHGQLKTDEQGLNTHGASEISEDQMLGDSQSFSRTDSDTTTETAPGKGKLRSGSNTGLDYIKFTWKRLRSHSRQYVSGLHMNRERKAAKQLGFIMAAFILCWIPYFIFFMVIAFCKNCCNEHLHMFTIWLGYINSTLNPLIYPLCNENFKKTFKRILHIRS
Sequence of Histamine H2 receptor (Homo sapiens) (P25021 whole entry): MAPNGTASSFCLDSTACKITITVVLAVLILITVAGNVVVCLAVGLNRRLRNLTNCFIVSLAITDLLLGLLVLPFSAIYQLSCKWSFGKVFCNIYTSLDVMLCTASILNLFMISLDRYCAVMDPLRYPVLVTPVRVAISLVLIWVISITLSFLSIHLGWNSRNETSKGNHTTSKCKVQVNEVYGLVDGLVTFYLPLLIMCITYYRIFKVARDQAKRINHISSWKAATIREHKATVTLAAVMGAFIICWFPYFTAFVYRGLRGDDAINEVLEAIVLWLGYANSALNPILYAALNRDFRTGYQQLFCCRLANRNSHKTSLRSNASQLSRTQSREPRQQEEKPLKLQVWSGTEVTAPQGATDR

On to `CCOC(OCC)P(=O)(O)C[C@@H](O)CN`, for which the EC150 in [1] is 11 µM. Also, the pIC50 (in general, the negative decadic logarithm of the IC50, by convention in mol/L) in assay [2] was 4.92.

With `CCP(=O)(O)CCCN`, the EC150 in assay [1] is 118 µM. The pIC50 in assay [2] was 5.70.

Take `NCC(=O)CP(=O)(O)CC1CC1`: the EC150 in assay [1] is 3 µM. The negative logarithm of the IC50 (pIC50) in [2] was 4.85.

For the compound `CC(=O)CCP(=O)(O)CCCN`, the EC150 in [1] came to 4 µM. The compound further had a pIC50 in assay [2] of 6.00.

For `CCCCP(=O)(O)CC(O)(CN)c1ccc(Cl)cc1` (stereo not drawn), the EC150 in assay [1] was 45 µM. In [2], this compound had a pIC50 of 5.15.

Take `NCCCP(=O)(O)CC1CC1`: the EC150 in assay [1] came to 53 µM. This compound also gave a pIC50 in assay [2] of 4.43.

With `NCCCP(=O)(O)Cc1ccccn1`, the EC150 in assay [1] was determined as 30 µM. The pIC50 in assay [2] is 5.22.

With `CP(=O)(O)CC(O)(CN)c1ccc(Cl)cc1` (stereo not drawn), the EC150 in [1] worked out at 30 µM. In addition, the pIC50 in assay [2] is 5.22.

As for `CCOC(OCC)P(=O)(O)CCCN`, in assay [1], the EC150 came out at 30 µM. This compound showed a pIC50 in assay [2] of 4.57.

In the case of `NCCCP(=O)(O)C(O)c1ccccc1` (stereo not drawn), in [1], the EC150 came out at 10 µM. The pIC50 in [2] is 5.10.

For the compound `CCCC(F)(F)P(=O)(O)CCCN`, in [1], the EC150 stood at 115 µM. The compound also had a pIC50 in assay [2] of 4.66.

Turning to `NCCCP(=O)(O)CCC1CCCCO1` (stereo not drawn), in assay [1], the EC150 stood at 30 µM. Also, the pIC50 in assay [2] is 5.70.

As for `NCCCP(=O)(O)CN`, the EC150 in assay [1] was 2 µM. In addition, in assay [2], the pIC50 was 4.30.

For the compound `NCC(=O)CP(=O)(O)CC1CCCCC1`, the EC150 in assay [1] amounted to 5 µM. This compound had a pIC50 in assay [2] of 4.30.

Regarding `NCCCP(=O)(O)c1ccccc1`, in assay [2], the pIC50 is 3.90.

For `CC(C)CP(=O)(O)CCCN`, the EC150 in assay [1] worked out at 98 µM. The compound further gave a pIC50 in assay [2] of 4.85.

As for `CCCOC(OCCC)P(=O)(O)CCCN`, the EC150 in assay [1] amounted to 60 µM. In assay [2], the pIC50 was 4.55.

With `NCCCP(=O)(O)CC(O)CNC(=O)c1ccccc1C(N)=O` (stereo not drawn), the EC150 in assay [1] worked out at 9 µM. The compound further had a negative-log IC50 (pIC50) in assay [2] of 5.70.

For `CCCCCCP(=O)(O)CCCN`, the EC150 in [1] came to 14 µM. In assay [2], this compound showed a pIC50 of 4.70.

In the case of `NC[C@H](O)CP(=O)(O)CC1CCCCC1`, the EC150 in assay [1] stood at 2 µM. Moreover, the pIC50 in assay [2] is 5.30.

`NCCCP(=O)(O)Cc1ccc(F)cc1`: the EC150 in assay [1] came out at 10 µM. The same compound gave a pIC50 in assay [2] of 4.28.

Take `CP(=O)(O)CC(CN)c1ccc(Cl)cc1` (stereo not drawn): in assay [1], the EC150 amounted to 28 µM. The compound also showed a pIC50 in assay [2] of 5.05.

In assay [2], `CCCCP(=O)(O)CC(C)(O)CN` (stereo not drawn) showed a pIC50 of 4.35.

In the case of `NCCCP(=O)(O)C1CCCCO1` (stereo not drawn), the EC150 in assay [1] worked out at 144 µM. For the same compound, the pIC50 in assay [2] was 4.41.

Turning to `CCOC(OCC)P(=O)(O)CC(O)CN` (stereo not drawn), the EC150 in assay [1] turned out to be 9 µM. The pIC50 in [2] is 4.80.

The compound `CCCCP(=O)(O)C(O)CCN` (stereo not drawn) had a negative logarithm of the IC50 (pIC50) in [2] of 4.43.

In turn, `CC(C)(C)P(=O)(O)CCCN` showed a pIC50 in assay [2] of 4.14.

In the case of `NC[C@H](O)CP(=O)(O)Cc1ccccc1`, the EC150 in [1] came out at 5 µM. The compound further had a pIC50 in assay [2] of 5.30.

Turning to `CCOC(OCC)P(=O)(O)CC(CN)c1ccc(Cl)cc1` (stereo not drawn), in assay [1], the EC150 is 11 µM. Further, the pIC50 in [2] was 4.68.

In the case of `CCCCP(=O)(O)CC(O)CN` (stereo not drawn), the EC150 in [1] worked out at 8 µM. This compound gave a negative-log IC50 (pIC50) in assay [2] of 4.54.

`NCCCP(=O)(O)CCC1CCCCC1`: the EC150 in [1] amounted to 13 µM. In [2], this compound had a pIC50 of 5.70.

Consider `NCCCP(=O)(O)CCCN`, for which the pIC50 in assay [2] is 4.54.

As to `NCCCP(=O)(O)CC1CCCCC1`, in [1], the EC150 worked out at 3 µM. In addition, the pIC50 in assay [2] is 5.40.

With `NCC(O)CP(=O)(O)CC1CCCCC1` (stereo not drawn), the EC150 in assay [1] amounted to 8 µM. The compound also gave a pIC50 in assay [2] of 5.30.

Take `CCCC(O)P(=O)(O)CCCN` (stereo not drawn): the EC150 in assay [1] came to 44 µM. This compound showed a pIC50 in assay [2] of 4.74.

Consider `CCCCP(=O)(O)CC(=O)CN`, for which, in [1], the EC150 was found to be 6 µM.

In the case of `NC[C@@H](O)CP(=O)(O)CC1CCCCC1`, in assay [1], the EC150 was 4 µM. Also, in [2], the pIC50 was 5.22.

Take `NCCCP(=O)(O)C1CCCO1` (stereo not drawn): in assay [1], the EC150 amounted to 89 µM. Also, the pIC50 in [2] was 4.47.

For `NCCCP(=O)(O)Cc1ccccc1`, the EC150 in assay [1] worked out at 5 µM. This compound had a pIC50 in assay [2] of 5.00.

Consider `NCCCP(=O)(O)CC1CCCCO1` (stereo not drawn), for which the EC150 in [1] amounted to 12 µM. In assay [2], this compound showed a pIC50 of 4.49.

In the case of `CCCP(=O)(O)CCCN`, the EC150 in assay [1] came to 30 µM. In addition, in assay [2], the pIC50 was 4.80.

Take `CP(=O)(O)CCCN`: the EC150 entry in assay [3] is “Agonist”.

As for `CCCCP(=O)(O)CCCN` [SGS-742], the inhibition (in general, the share of the control response that was lost under treatment) in assay [4] was 2%; in [5] it was 6%; in assay [6], 8%; in [7], 7%; in assay [8] it was 16%; in assay [9], 7%. Moreover, in assay [1], the EC150 turned out to be 38 µM.

For the compound `NCCCP(=O)(O)CCc1ccccc1`, in [1], the EC150 turned out to be 60 µM. In addition, the pIC50 in [2] was 5.00.

Regarding `NCCC[PH](=O)O`, the EC150 result in assay [3] is “Agonist”. For the same compound, the pIC50 in assay [2] was 8.30.

In the case of `CC(C)OC(OC(C)C)P(=O)(O)CCCN`, the EC150 in [1] came to 47 µM. The compound further gave a pIC50 in [2] of 4.74.

In the case of `CCCCP(=O)(O)C(C)CCN` (stereo not drawn), the EC150 in assay [1] was determined as 8 µM. In addition, the pIC50 in assay [2] is 3.47.

Consider `CCCCOC(OCCCC)P(=O)(O)CCCN`, for which the EC150 in assay [1] was 300 µM. The same compound gave a pIC50 in assay [2] of 4.70.

For the compound `NCC(O)CP(=O)(O)Cc1ccccc1` (stereo not drawn), in assay [1], the EC150 was determined as 4 µM. Besides, in [2], the pIC50 is 5.10.

In the case of `NC[C@@H](O)CP(=O)(O)Cc1ccccc1`, the EC150 in [1] was found to be 11 µM. Moreover, in assay [2], the pIC50 is 4.49.

For the origin of these results see ChEMBL document CHEMBL1128522, “Phosphinic acid analogues of GABA. 2. Selective, orally active GABAB antagonists” (J Med Chem, 1995).
